UBC13 polyUb – UBC13 polyubiquitin chain formation inhibitors, primary screen, biochemical, TR-FRET, uHTS | 330,000 tested, 0.47% active | inhibition, % at 20 µM | Ubiquitin-conjugating enzyme E2 N (Homo sapiens), P61088; in the data active = inhibition above about 45%, passing the limit was not always enough
MEKK2 WT-MEK5 – modulators of MEK5 binding to wildtype MEKK2, primary screen, biochemical, multiplex bead flow cytometry, Alexa488-MEK5; Mitogen-activated protein kinase kinase kinase 2 (Homo sapiens), Q9Y2U5; Alexa488-MEK5 binding to MEKK2 WT; actives lie on both sides; binding response (% of control), % at 10 µM; 290,000 tested, 1.1% active; AID 1531, 2009; in the data active = binding response below about 67% or above about 130%
UCH37 DUB inh – inhibitors of human UCH37 deubiquitinase, primary screen, biochemical, Ub-AMC cleavage, fluorescence | inhibition, % (concentration not given with the values) | purified proteasome/UCH37 | 330,000 tested, 0.33% active | Ubiquitin carboxyl-terminal hydrolase isozyme L5 (Homo sapiens), Q9Y5K5 | AID 588478, 2011;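 active = mean inhibition over replicate wells above about 20%, limit read from the data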
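Assay system: Proteasome-bound UCH37. Buffer or medium: pH 7.4 Tris-HCl (50 mM) with ovalbumin, ATP-MgCl2, DTT. Incubation: 30 min preincubation with enzyme, 25 min cleavage at room temperature. Measured by: fluorescence, ex 355 nm, em 460 nm. Read-out basis: percent inhibition. Control set: wells without proteasome as full block, compound-free enzyme plus substrate as uninhibited.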
Apaf1 inhib – inhibitors of human Apaf-1 apoptosome, primary screen, biochemical, DEVD-Rh110 fluorescence, uHTS; Apoptotic protease-activating factor 1 (Homo sapiens), O14727; reconstituted apoptosome caspase-3 activity; inhibition, % at 20 µM; 330,000 tested, 0.71% active; AID 489030, 2010; active = inhibition of at least 40% at 20 µM
Target sequence (O14727 whole entry, looked up): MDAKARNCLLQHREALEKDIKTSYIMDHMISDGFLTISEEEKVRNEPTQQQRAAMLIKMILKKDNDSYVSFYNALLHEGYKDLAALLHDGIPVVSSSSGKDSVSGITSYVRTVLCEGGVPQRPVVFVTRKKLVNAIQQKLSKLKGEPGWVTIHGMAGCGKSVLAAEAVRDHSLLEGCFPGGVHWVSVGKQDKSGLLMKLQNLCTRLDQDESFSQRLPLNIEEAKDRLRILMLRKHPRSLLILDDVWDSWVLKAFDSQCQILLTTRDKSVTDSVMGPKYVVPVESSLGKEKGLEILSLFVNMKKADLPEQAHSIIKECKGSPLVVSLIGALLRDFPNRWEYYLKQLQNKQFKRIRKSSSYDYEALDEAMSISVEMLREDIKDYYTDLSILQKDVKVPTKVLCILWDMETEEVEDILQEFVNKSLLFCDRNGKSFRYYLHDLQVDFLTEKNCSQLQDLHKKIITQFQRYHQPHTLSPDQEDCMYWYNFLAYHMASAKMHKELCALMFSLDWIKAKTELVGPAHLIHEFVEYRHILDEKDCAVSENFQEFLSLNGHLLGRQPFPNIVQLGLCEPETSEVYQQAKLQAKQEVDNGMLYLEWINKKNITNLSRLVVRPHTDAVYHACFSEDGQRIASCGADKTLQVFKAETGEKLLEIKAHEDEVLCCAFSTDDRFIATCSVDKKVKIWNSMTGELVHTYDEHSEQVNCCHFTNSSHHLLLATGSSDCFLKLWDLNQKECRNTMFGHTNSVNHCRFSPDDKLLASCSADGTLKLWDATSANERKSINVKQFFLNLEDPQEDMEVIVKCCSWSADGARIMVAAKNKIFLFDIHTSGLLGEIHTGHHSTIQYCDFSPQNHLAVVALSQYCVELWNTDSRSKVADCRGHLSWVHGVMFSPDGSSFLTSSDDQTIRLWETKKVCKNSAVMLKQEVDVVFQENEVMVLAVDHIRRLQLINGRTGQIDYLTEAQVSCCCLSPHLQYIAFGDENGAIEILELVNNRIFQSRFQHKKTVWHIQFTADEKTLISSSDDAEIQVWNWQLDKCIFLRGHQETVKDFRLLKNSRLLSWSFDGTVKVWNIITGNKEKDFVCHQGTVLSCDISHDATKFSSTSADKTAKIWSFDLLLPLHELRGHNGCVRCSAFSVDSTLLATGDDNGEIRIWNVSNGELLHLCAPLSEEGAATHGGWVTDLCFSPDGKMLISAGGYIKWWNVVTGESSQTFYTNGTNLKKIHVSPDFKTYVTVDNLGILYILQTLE
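Material: biochemical Apaf-1 apoptosome reconstitution. Medium: Hepes buffer, pH 7.5. Also added: cytochrome c activation, bis-DEVD rhodamine 110 substrate. Timing: 30 min compound preincubation, 50 min activation, room temperature. Measured by: rhodamine 110 fluorescence at Ex 480/Em 540 nm.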
MEKK3 PB1 HTS – modulators of MEKK3-MEK5 PB1 binding, primary screen, biochemical, wildtype MEKK3, multiplex bead flow cytometry, Alexa488-MEK5. Mitogen-activated protein kinase kinase kinase 3 (Homo sapiens), Q99759. 290,000 tested, 1.4% active. binding response (% of control), % at 10 µM. bead-based flow cytometry, Alexa488-MEK5 binding to MEKK3; actives lie on both sides; 0 = blocked by unlabeled MEK5, 100 = vehicle;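 active = binding response more than 3 SD above or below the average of its plate-row segment, actives on both sides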;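 note: Alexa488 bead fluorescence after subtracting the streptavidin-only scavenger bead signal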
MEKK2 mut-MEK5 – MEK5 binding signal on mutant MEKK2 PB1, primary screen, biochemical, multiplex bead flow cytometry, Alexa488-MEK5; Alexa488-MEK5 binding to MEKK2 mutant; percent response, % at 10 µM; 290,000 tested, 0.35% active; AID 1530, 2009; in the data active = percent response above about 24%, passing the limit was not always enough
Casp3 counter – CASP3 inhibitor validation, counterassay for project on UBE2N polyubiquitination blockers, biochemical, one dose. shares compounds with UBC13 polyUb. Recombinant caspase-3, Caspase-Glo 3/7 luminescence, 60 min. inhibition, % at 20 µM. 1,400 tested, 4% active;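 active = mean inhibition across replicates above about 26%, limit read from the data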
UBC13 conf – UBC13 polyubiquitination inhibitors, single-point retest, confirmation, biochemical, TR-FRET, single concentration. shares compounds with UBC13 polyUb. 1,400 tested, 68% active. AID 488859, 2010. inhibition, % at 10 µM; in the data active = inhibition above about 45%
Of the large screens only hits and unclear results are named; the others gave an inactive call (follow-up assays come after a bar, where shown). In the library only some 3% were active in any assay of this set; here they are far more common.

O=C(Cc1cccc2ccccc12)Nc1ccc(OC(F)F)c(Cl)c1	none
Cc1c(Br)c(C(=O)NNC(=O)c2ccc(C(C)(C)C)cc2)nn1C	UBC13 polyUb 56 | Casp3 counter inactive | UBC13 conf 57
CCN(C(=O)COC(=O)c1cc(-c2ccccc2)nc2c1c(C)nn2-c1ccccc1)C1CCS(=O)(=O)C1 (stereo not given)	UBC13 polyUb 51.8 | Casp3 counter inactive | UBC13 conf inconclusive
O=C(Nc1cccc(F)c1)c1cc(S(=O)(=O)NCCC2=CCCCC2)ccc1F	UBC13 polyUb 48 | Casp3 counter inactive | UBC13 conf inactive
COc1cc(CCCN2CCNC[C@@H]2c2ccccc2)cc(OC)c1OC	none (no result: MEKK2 WT-MEK5, MEKK3 PB1 HTS, MEKK2 mut-MEK5)
Cc1ccc(NC(=S)NCc2cccs2)cc1	UBC13 polyUb 52 | Casp3 counter inactive | UBC13 conf inactive
Cc1ccc(C(C(=O)NCC2CCCO2)N(C(=O)c2snc(C(N)=O)c2N)c2ccccc2F)o1 (stereo not given)	UBC13 polyUb 47 | Casp3 counter inactive | UBC13 conf inactive
Cc1cccc(N2CCN(S(=O)(=O)c3ccc(-c4coc(C)n4)cc3)CC2C)c1 (stereo not given)	none
Cc1nc2ccccc2nc1OCC(=O)Nc1ccc(F)cc1	none
CC(C)(C)OC(=O)[C@H](Cc1ccccc1)NC(=O)c1[nH]cnc1C(=O)N[C@@H](Cc1ccccc1)C(=O)OCc1ccccc1	none
O=C(NN1C(=O)/C(=C/C=C/c2ccco2)SC1=S)c1ccccc1O	UBC13 polyUb 45 | Casp3 counter inactive | UBC13 conf inactive
Cc1cc(C(=O)NNC(=S)NC(=O)/C=C/c2ccccc2Cl)n[nH]1	UBC13 polyUb 92 | Casp3 counter inactive | UBC13 conf 89
CSCCC(NC(=O)c1ccccc1Br)C(=O)NNC(=O)c1csc(N2CCOCC2)n1 (stereo not given)	UBC13 polyUb 50 (no result: MEKK2 WT-MEK5, MEKK3 PB1 HTS, MEKK2 mut-MEK5) | Casp3 counter inactive | UBC13 conf 52
CN(C)S(=O)(=O)c1cccc(COc2ncnc3c(Cl)cc(Cl)cc23)c1	UBC13 polyUb 64 | Casp3 counter inactive | UBC13 conf 76
CC1(C)CC(=O)C2=C(C1)N(Cc1cccnc1)C(=O)C2(NC(=O)c1cccnc1)C(F)(F)F (stereo not given)	none
CCOc1ccc(N(C(=O)c2snc(C(N)=O)c2N)C(C(=O)NCC2CCCO2)c2ccc(C)o2)cc1 (stereo not given)	UBC13 polyUb 74 | Casp3 counter inactive | UBC13 conf 82
CCCCOC(=O)C[N+](C)(C)CCOC1CC2CCC1(C)C2(C)C (stereo not given)	none
COc1ccccc1N(C(=O)c1snc(C(N)=O)c1N)C(C(=O)NCc1ccccc1)c1ccc(O)cc1 (stereo not given)	none
COc1ccc2sc(N(CCCN(C)C)C(=O)c3ccc(S(=O)(=O)N4CCc5ccccc5C4)cc3)nc2c1	UBC13 polyUb 75 (no result: MEKK2 WT-MEK5, UCH37 DUB inh, MEKK3 PB1 HTS, MEKK2 mut-MEK5) | Casp3 counter inactive | UBC13 conf 110
CC1CCN(CCCNC(=O)c2cc3sccc3n2C)CC1	none
Cc1cc(C)cc(NC(=O)Nc2c(Br)cnn2C)c1	none
CCC(C)NC(=O)Nc1ccc(Br)cc1 (stereo not given)	none
Cc1cccc(/C=N/n2c(-c3ccncc3)n[nH]c2=S)c1	none (no result: UCH37 DUB inh)
CN1CCN(CCCNC(=O)c2cn(C3CCCCC3)c(=O)c3c2c2ccccc2n3C)CC1	UBC13 polyUb 64.4 | Casp3 counter inactive | UBC13 conf 63.5
Cn1cnnc1SC1CCCCC1NS(=O)(=O)c1ccccc1 (stereo not given)	none
O=C(c1cc(COc2ccc(F)cc2Cl)on1)N1CCN(C2CCCCC2)C(=O)C1	none
Cc1ccc(-c2nnc3c(C(F)(F)F)nc4ccccc4n23)cc1	UBC13 polyUb 52 | Casp3 counter inactive | UBC13 conf inconclusive
Oc1ccc(C[C@H]2CNCCN2CCCCC2CCCCC2)cc1	UBC13 polyUb 58.1, Apaf1 inhib 40.6 (no result: MEKK2 WT-MEK5, MEKK3 PB1 HTS, MEKK2 mut-MEK5) | Casp3 counter inactive | UBC13 conf inactive
CN1/C(=C\C=O)C(C)(C)c2ccccc21	none
CCN(CC)CCNC(=O)c1cc2c(=O)n(C)c3ccccc3c2s1	UBC13 polyUb 55 (no result: UCH37 DUB inh) | Casp3 counter inactive | UBC13 conf 62
CNC[C@@H]1Oc2ccc(NC(=O)Nc3ccccc3)cc2C(=O)N([C@@H](C)CO)C[C@H]1C	none (no result: MEKK2 WT-MEK5, MEKK3 PB1 HTS, MEKK2 mut-MEK5)
CCOc1ccc(C(=O)C(C)OC(=O)c2nc(Cl)ccc2Cl)cc1 (stereo not given)	UBC13 polyUb 47 (no result: MEKK2 WT-MEK5, MEKK3 PB1 HTS, MEKK2 mut-MEK5) | Casp3 counter inactive | UBC13 conf 72
NC(=O)N1c2ccccc2C=Cc2ccccc21	none
Cc1ccc(S(=O)(=O)NNC(=O)C(=O)NNc2ccccn2)cc1	UBC13 polyUb 69 | Casp3 counter inactive | UBC13 conf 81
Cc1nc(C(C)NC(=O)CCc2nnc(-c3ccsc3)o2)cs1 (stereo not given)	none
CCN1CCN(C(CNS(=O)(=O)c2ccc(C)cc2)c2cccnc2)CC1 (stereo not given)	none
COCCN(C(=O)CSc1ncn[nH]1)c1c(N)n(Cc2ccccc2)c(=O)[nH]c1=O	none (no result: MEKK2 WT-MEK5, MEKK3 PB1 HTS, MEKK2 mut-MEK5)
CC(=O)Nc1sc2c(c1-c1nc3ccccc3s1)CCN(C(C)C)C2	UBC13 polyUb 60 | Casp3 counter inactive | UBC13 conf inactive
CC(C)(C)c1ccc(C(=O)N/N=C/c2cccc(Cl)c2)cc1	none (no result: UCH37 DUB inh)
CCc1ccc(S(=O)(=O)Nc2ccncc2)cc1	none (no result: UCH37 DUB inh)
CSCCCN1CCCC(CO)(Cc2ccc(F)cc2)C1 (stereo not given)	none

Screens deposited in PubChem BioAssay by several laboratories.
